The subject of one assay is A-431. Briefly: Growth inhibition of human A431 cells after 2 days by sulforhodamine B assay. In kind it is functional. As to conditions: A-431, 48 h. The essentials: (§1)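 Cells kept in RPMI 1640 with 10% FBS at 37 °C, 5% CO2; 1000 cells/well plated, compounds added next day at various concentrations, 2 days exposure. Fixed with 4% formalin 30 min, stained 0.1% SRB 30 min, acetic acid washes, dye eluted in 0.1 M Tris-HCl pH 8.0, A520 read. Triplicate, averaged; time-zero absorbance = 0%, untreated 2-day growth = 100%.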

Assay [1] has as its target Cyclin-dependent kinase 2/cyclin A (Homo sapiens, UniProt P24941). Briefly: Inhibition of human recombinant CDK2/cyclin A expressed in baculovirus-infected insect Sf21 cells after 10 mins.
The next assay has as its system HCT-116. The experiment in a line: Growth inhibition of human HCT116 cells after 2 days by sulforhodamine B assay. In kind it is functional. As to conditions: HCT-116, 48 h. The essentials: as §1
(In general: Sulforhodamine B stains cellular protein and so reports cell mass.)

Assay [2] deals with Epidermal growth factor receptor (Homo sapiens, UniProt P00533). The experiment in a line: Inhibition of EGFR.
Chain of Epidermal growth factor receptor (P00533 whole entry): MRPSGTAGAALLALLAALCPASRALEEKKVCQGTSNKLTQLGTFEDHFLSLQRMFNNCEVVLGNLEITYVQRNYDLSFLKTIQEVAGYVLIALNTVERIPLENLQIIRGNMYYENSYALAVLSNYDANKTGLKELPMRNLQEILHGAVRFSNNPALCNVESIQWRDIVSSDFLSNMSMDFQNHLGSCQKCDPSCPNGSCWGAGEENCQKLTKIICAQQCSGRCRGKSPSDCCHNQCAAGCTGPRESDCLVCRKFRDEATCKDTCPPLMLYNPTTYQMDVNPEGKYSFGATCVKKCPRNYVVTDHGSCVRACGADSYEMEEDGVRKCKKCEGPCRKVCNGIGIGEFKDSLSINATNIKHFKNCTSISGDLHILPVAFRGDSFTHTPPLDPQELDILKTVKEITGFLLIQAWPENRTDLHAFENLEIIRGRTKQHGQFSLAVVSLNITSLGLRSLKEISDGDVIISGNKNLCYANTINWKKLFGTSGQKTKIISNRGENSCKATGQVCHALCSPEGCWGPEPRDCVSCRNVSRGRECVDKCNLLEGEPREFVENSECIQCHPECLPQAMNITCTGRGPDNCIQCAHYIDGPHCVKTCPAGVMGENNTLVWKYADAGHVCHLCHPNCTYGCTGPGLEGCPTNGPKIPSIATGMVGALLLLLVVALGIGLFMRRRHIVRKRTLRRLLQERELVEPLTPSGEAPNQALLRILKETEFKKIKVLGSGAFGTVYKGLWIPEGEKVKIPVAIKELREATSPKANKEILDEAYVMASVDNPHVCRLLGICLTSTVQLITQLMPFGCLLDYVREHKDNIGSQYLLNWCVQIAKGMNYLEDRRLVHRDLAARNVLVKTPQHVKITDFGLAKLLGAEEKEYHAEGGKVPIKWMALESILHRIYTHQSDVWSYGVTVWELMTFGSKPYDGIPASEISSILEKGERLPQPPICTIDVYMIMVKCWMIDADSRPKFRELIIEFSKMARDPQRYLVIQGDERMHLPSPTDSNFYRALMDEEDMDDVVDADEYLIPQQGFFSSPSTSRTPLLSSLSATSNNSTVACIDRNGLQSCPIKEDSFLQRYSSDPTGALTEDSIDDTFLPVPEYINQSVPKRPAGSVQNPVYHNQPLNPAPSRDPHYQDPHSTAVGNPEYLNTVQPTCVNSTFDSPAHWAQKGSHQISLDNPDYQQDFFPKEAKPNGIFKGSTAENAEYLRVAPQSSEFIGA

SMILES strings stand for the structures. Where only a bound is given, the exact number is not on record here.

For `CC1=C(C(=O)Nc2cccc([N+](=O)[O-])c2)C(c2ccc(O)cc2O)NC(NN2C(=O)/C(=C\c3ccco3)SC2=S)=N1` (centres undefined), the GI50 in the assay with A-431 is 28.9 µM; with HCT-116, above 100 µM. Further, the IC50 turned out to be 0.4 µM in assay [1] and 99.3 µM in assay [2].

`CC1=C(C(=O)Nc2cccc([N+](=O)[O-])c2)C(c2ccc(O)cc2O)NC(N/N=C/c2ccco2)=N1` (centres undefined): the GI50 came out at 2.91 µM in the assay on A-431 and 8.89 µM in the assay on HCT-116. The IC50 in assay [1] is 3.8 µM; in assay [2], above 100 µM.

On to `CC1=C(C(=O)Nc2ccc(C)cc2)C(c2ccc(O)cc2O)NC(Nc2ccc([N+](=O)[O-])cc2Cl)=N1` (centres undefined), for which the figures for the GI50 in the assay with A-431 and in the assay with HCT-116 were 31.9 µM and 28.2 µM, respectively. Moreover, the IC50 in assay [1] was determined as 44.9 µM; in assay [2] it was 60.9 µM.

As to `CC1=NN(C2=NC(C)=C(C(=O)Nc3cccc([N+](=O)[O-])c3)C(c3ccc(O)cc3O)N2)C(=O)/C1=C/c1cccs1` (centres undefined), the values for the GI50 with A-431 and in the assay with HCT-116 were 37.1 µM and 26.5 µM, respectively. In addition, the IC50 was 3.1 µM in assay [1] and above 100 µM in assay [2].

As for `CC1=C(C(=O)Nc2ccc(C)cc2)C(c2ccc(O)cc2O)NC(NCc2ccccc2)=N1` (centres undefined), the GI50 in the assay on A-431 was determined as 42.7 µM; in the assay on HCT-116, 66.7 µM. Moreover, the IC50 in assay [1] is above 100 µM; in assay [2], 23.5 µM.

In the case of `CC1=C(C(=O)Nc2cccc([N+](=O)[O-])c2)C(c2ccc(O)cc2O)NC(NN)=N1` (centres undefined), the GI50 with A-431 was 24.3 µM; in the assay with HCT-116, 47.7 µM. Moreover, the values for the IC50 in assay [1] and in assay [2] were above 100 µM and 47.9 µM, respectively.

For the molecule `CC1=C(C(=O)Nc2cccc([N+](=O)[O-])c2)C(c2ccc(O)cc2O)NC(SCc2ccccc2)=N1` (centres undefined), the GI50 in the assay with A-431 is above 100 µM; in the assay on HCT-116 it was 29 µM. For the same molecule, the values for the IC50 in assay [1] and in assay [2] were 24.6 µM and 55.6 µM, respectively.

For `CC1=C(C(=O)Nc2cccc([N+](=O)[O-])c2)C(c2ccc(O)cc2O)NC(Nc2ccc([N+](=O)[O-])cc2Cl)=N1` (centres undefined), the GI50 in the assay with A-431 came to 3.94 µM; with HCT-116, 10.9 µM. Moreover, the IC50 is 8.1 µM in assay [1] and above 100 µM in assay [2].

With `CC[C@H](CO)Nc1nc(NCc2ccccc2)c2c(n1)N(C(C)C)CN2` [RESCOVITINE], the IC50 in assay [1] is 0.5 µM.

Consider `CC1=C(C(=O)Nc2cccc([N+](=O)[O-])c2)C(c2ccc(O)cc2O)NC(Nc2ccc(S(=O)(=O)Nc3ncccn3)cc2)=N1` (centres undefined), for which the figures for the GI50 in the assay on A-431 and with HCT-116 were 69.2 µM and 77.5 µM, respectively. Moreover, the IC50 in assay [1] stood at 57.5 µM; in assay [2], 88.3 µM.

`CC1=C(C(=O)Nc2cccc([N+](=O)[O-])c2)C(c2ccc(O)cc2O)NC(N/N=C/c2cccs2)=N1` (centres undefined): the GI50 in the assay with A-431 stood at 19.1 µM; in the assay with HCT-116 it was 38.2 µM. The IC50 in assay [1] was 22.9 µM; in assay [2], above 100 µM.

In the case of `CC1=C(C(=O)Nc2cccc([N+](=O)[O-])c2)C(c2ccc(O)cc2O)NC(NN2C(=O)/C(=C\c3ccccc3)SC2=S)=N1` (centres undefined), the figures for the GI50 with A-431 and in the assay with HCT-116 were 24.3 µM and 16.6 µM, respectively. Moreover, the half-maximal inhibitory concentration (IC50) is 28.2 µM in assay [1] and above 100 µM in assay [2].

Take `CC1=C(C(=O)Nc2cccc([N+](=O)[O-])c2)C(c2ccc(O)cc2O)NC(Nc2ccc(S(=O)(=O)Nc3cc(C)on3)cc2)=N1` (centres undefined): the 50% growth inhibitory concentration (GI50) in the assay on A-431 was found to be 2.94 µM; in the assay with HCT-116, 16.6 µM. Besides, the figures for the IC50 in assay [1] and in assay [2] were 0.9 µM and above 100 µM, respectively.

For the molecule `Cc1ccc(NC(=O)c2c(C)nc(S(=O)(=O)Cc3ccccc3)nc2-c2ccc(O)cc2O)cc1`, the GI50 is 32 µM in the assay on A-431 and 23.4 µM in the assay on HCT-116. The IC50 in assay [1] is 48.3 µM; in assay [2], above 100 µM.

For the molecule `CC1=NN(C2=NC(C)=C(C(=O)Nc3cccc([N+](=O)[O-])c3)C(c3ccc(O)cc3O)N2)C(=O)/C1=C/c1ccco1` (centres undefined), the GI50 with A-431 was 15.8 µM; in the assay with HCT-116, above 100 µM. Further, the IC50 in assay [1] was 10.3 µM; in assay [2] it was above 100 µM.

Consider `CC1=C(C(=O)Nc2cccc([N+](=O)[O-])c2)C(c2ccc(O)cc2O)NC(Nc2ccc(S(=O)(=O)Nc3nc(C)cc(C)n3)cc2)=N1` (centres undefined), for which the values for the GI50 in the assay on A-431 and with HCT-116 were 3.94 µM and 8.99 µM, respectively. For the same molecule, the IC50 in assay [1] was 11.5 µM; in assay [2] it was 79.8 µM.

As to `CC1=C(C(=O)Nc2cccc([N+](=O)[O-])c2)C(c2ccc(O)cc2O)NC(NN2C(=O)/C(=C\c3cccs3)SC2=S)=N1` (centres undefined), the GI50 in the assay on A-431 amounted to 2.78 µM; with HCT-116, 4.5 µM. The IC50 in assay [1] was determined as 0.3 µM; in assay [2], 80.6 µM.

Consider `CC1=C(C(=O)Nc2ccc(C)cc2)C(c2ccc(O)cc2O)NC(SCc2ccccc2)=N1` (centres undefined), for which the values for the GI50 in the assay on A-431 and in the assay on HCT-116 were 20.8 µM and 14.5 µM, respectively. The IC50 in assay [1] turned out to be 25.4 µM; in assay [2], 93.5 µM.

As to `Cc1nc(S(=O)(=O)Cc2ccccc2)nc(-c2ccc(O)cc2O)c1C(=O)Nc1cccc([N+](=O)[O-])c1`, the GI50 is 28.9 µM with A-431 and 10.9 µM in the assay with HCT-116. The IC50 is 0.9 µM in assay [1] and above 100 µM in assay [2].

Turning to `CC1=C(C(=O)Nc2cccc([N+](=O)[O-])c2)C(c2ccc(O)cc2O)NC(NCc2ccccc2)=N1` (centres undefined), the figures for the GI50 in the assay with A-431 and in the assay with HCT-116 were 35.6 µM and above 100 µM, respectively. In addition, the IC50 was 46.8 µM in assay [1] and above 100 µM in assay [2].

Regarding `COc1cccc2c1C(=O)c1c(O)c3c(c(O)c1C2=O)C[C@@](O)(C(=O)CO)C[C@@H]3O[C@H]1C[C@H](N)[C@H](O)[C@H](C)O1` [DOXORUBICIN], the GI50 in the assay on A-431 turned out to be 0.18 µM; in the assay on HCT-116, 0.13 µM.

Usually GI50 stands for the concentration that inhibits growth by half. Usually IC50 stands for the concentration needed to halve the response being measured.

For the origin of these results see ChEMBL document CHEMBL1154872, “Design, synthesis, and biological evaluation of novel pyrimidine derivatives as CDK2 inhibitors” (Eur J Med Chem, 2010).
